From article PMC2853048 (Journal of medicinal chemistry, 2009)

Legend:
human Gli1 = molecular target: T1, human Gli1 (Homo sapiens, UniProt P08151); assay: Gli-mediated transcription reporter assay in C3H10T1/2 cells with exogenous Gli1; format: cell-based; conditions: for inhibition of Gli1-mediated transcription (Gli-reporter activity), in words: Gli1-transfected C3H10T1/2 cells, 24 h, 20 µM or 40 µM
T1 sequence (P08151 1-1106): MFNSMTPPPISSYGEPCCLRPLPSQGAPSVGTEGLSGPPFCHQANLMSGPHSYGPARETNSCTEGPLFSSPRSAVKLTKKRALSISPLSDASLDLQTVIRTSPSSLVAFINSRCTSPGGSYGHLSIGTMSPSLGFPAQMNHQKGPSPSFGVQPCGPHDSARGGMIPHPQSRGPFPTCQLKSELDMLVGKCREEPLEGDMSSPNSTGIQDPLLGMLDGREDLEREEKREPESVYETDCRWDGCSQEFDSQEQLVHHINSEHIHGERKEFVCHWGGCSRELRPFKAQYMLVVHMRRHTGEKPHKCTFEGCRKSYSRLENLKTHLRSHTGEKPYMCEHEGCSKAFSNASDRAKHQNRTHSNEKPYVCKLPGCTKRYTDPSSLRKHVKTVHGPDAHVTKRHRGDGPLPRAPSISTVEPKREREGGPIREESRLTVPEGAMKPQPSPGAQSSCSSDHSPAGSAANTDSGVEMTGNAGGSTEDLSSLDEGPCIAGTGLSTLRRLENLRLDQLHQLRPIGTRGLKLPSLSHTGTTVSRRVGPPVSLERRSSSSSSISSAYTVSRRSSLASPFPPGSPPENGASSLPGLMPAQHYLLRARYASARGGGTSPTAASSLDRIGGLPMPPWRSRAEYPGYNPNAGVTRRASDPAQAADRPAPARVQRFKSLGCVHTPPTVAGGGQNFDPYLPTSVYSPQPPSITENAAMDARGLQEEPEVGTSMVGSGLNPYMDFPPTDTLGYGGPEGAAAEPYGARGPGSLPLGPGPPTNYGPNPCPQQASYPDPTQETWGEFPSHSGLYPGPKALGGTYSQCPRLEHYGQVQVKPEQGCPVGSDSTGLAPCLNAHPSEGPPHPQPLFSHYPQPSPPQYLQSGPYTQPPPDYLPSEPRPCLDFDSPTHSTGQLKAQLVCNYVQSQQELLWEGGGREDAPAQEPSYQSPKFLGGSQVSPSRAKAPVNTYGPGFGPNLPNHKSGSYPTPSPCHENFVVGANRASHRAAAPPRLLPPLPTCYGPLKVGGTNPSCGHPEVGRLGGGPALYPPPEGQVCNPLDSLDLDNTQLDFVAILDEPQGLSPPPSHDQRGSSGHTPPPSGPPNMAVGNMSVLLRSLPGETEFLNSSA

[1] = Stability of compounds in C3H10T1/2 cell cultures; format: in vitro ADME, mouse; conditions: 24 hours
BJ-hTERT cells = assay: Cell viability assay; format: cell-based; conditions: noncancerous human skin fibroblasts, 40 µM, 72 h
Outline: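 Cells plated in 384-well format 24 h before dosing. A 10-mM DMSO stock was diluted in EMEM to 160 µM (4×) and added in triplicate to a final 40 µM. Incubated 68 h at 37 °C, then Alamar Blue for 4 h at 37 °C. Fluorescence read at ex 510 / em 590 nm; viability expressed relative to DMSO control wells.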

endogenous Gli1 = assay: Gli-mediated transcription reporter assay in Rh30 cells; format: cell-based; conditions: Rh30 cells without cotransfection of exogenous Gli1, 24 h, 10, 20 or 40 µM
Outline: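 Rh30 cells were grown in RPMI-1640 with 10% FBS at 37 °C, 5% CO2. At about 70% confluence they were transfected overnight with GliLuc-BS (500 ng/mL) and pRL-CMV (2.5 ng/mL) using Fugene6. Cells were replated, then dosed 18 h later for 24 h. Lysates were read by dual luciferase (firefly/Renilla). DMSO = 0% inhibition; triplicates, SE shown.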

exogenous Gli1 protein = assay: Western blot of Gli1 protein levels in Gli1-transfected C3H10T1/2 cells; format: cell-based, human

| Compound | inhibition of Gli1-mediated transcription (Gli-reporter activity), in words (human Gli1) | also measured |
| --- | --- | --- |
| CC(C(=O)NCCc1ccc(O)cc1)c1cccc(C(=O)c2ccccc2)c1 (racemic) [Compound 37, (±)-2-(3-Benzoylphenyl)-N-(4-hydroxyphenethyl)propanamide] | lower activity than did 36 | – |
| CC(C)Cc1ccc(C(C)C(=O)NCCc2ccc(O)cc2)cc1 (stereo not drawn) [Compound 34, N-(4-Hydroxyphenethyl)-2-(4-isobutylphenyl)propanamide] | modest inhibition | – |
| COc1ccc2cc([C@@H](C)C(=O)NCCc3ccc(O)cc3)ccc2c1 [Compound 38, (R)-N-(4-Hydroxyphenethyl)-2-(6-methoxynaphthalen-2-yl)propanamide] | lower activity than did 35 | – |
| C[C@H](C(=O)NCCc1ccc(O)cc1)c1cccc(C(O)c2ccccc2)c1 (stereo partly drawn) [Compound 39, (2S)-2-(3-(Hydroxy(phenyl)methyl)phenyl)-N-(4-hydroxyphenethyl)propanamide] | less potent than 36 | – |
| C[C@H](C(=O)NCCc1ccc(O)cc1)c1cccc(Cc2ccccc2)c1 [Compound 40, (S)-2-(3-Benzylphenyl)-N-(4-hydroxyphenethyl)propanamide] | less potent than 36 | – |
| O=C(Cc1ccccc1Oc1ccccc1)NCCc1ccc(O)cc1 [Compound 41, N-(4-Hydroxyphenethyl)-2-(2-phenoxyphenyl)acetamide] | decreased activity | – |
| O=C(Cc1cccc(Oc2ccccc2)c1)NCCc1ccc(O)cc1 [Compound 42, N-(4-Hydroxyphenethyl)-2-(3-phenoxyphenyl)acetamide] | equipotent | – |
| O=C(Cc1ccc(Oc2ccccc2)cc1)NCCc1ccc(O)cc1 [Compound 43, N-(4-Hydroxyphenethyl)-2-(4-phenoxyphenyl)acetamide] | equipotent | – |
| C[C@H](C(=O)NCCc1ccc(O)c(O)c1)c1cccc(C(=O)c2ccccc2)c1 [Compound 50, (S)-2-(3-Benzoylphenyl)-N-(3,4-dihydroxyphenethyl)propanamide] | – | stability in the C3H10T1/2 cell cultures [1]: significant degradation |
| C[C@H](C(=O)NCc1ccc(O)cc1)c1cccc(C(=O)c2ccccc2)c1 [Compound 53, (S)-2-(3-Benzoylphenyl)-N-((4-hydroxyphenyl)methyl)propanamide] | decreased activity | – |
| C[C@H](C(=O)Nc1ccc(O)cc1)c1cccc(C(=O)c2ccccc2)c1 [Compound 54, (S)-2-(3-Benzoylphenyl)-N-(4-hydroxyphenyl)propanamide] | decreased activity | – |
| C[C@H](CNC(=O)c1ccc(O)cc1)c1cccc(C(=O)c2ccccc2)c1 [Compound 55, (S)-N-(2-(3-Benzoylphenyl)propyl)-4-hydroxybenzamide] | better activity | – |
| C[C@H](CNC(=O)CCc1ccc(O)cc1)c1cccc(C(=O)c2ccccc2)c1 [Compound 56, (S)-N-(2-(3-Benzoylphenyl)propyl)-3-(4-hydroxyphenyl)propanamide] | modest increase in the potency | – |
| COc1ccc(C(=O)NC[C@@H](C)c2cccc(C(=O)c3ccccc3)c2)cc1 [Compound 57, (S)-N-(2-(3-Benzoylphenyl)propyl)-4-methoxybenzamide] | retained the activity | – |
| COc1ccc(COC[C@@H](C)c2cccc(C(=O)c3ccccc3)c2)cc1 [Compound 58, (S)-(3-(1-(4-Methoxybenzyloxy)propan-2-yl)phenyl)(phenyl)methanone] | almost no activity | – |
| C[C@H](CNC(=O)Nc1ccc(O)cc1)c1cccc(C(=O)c2ccccc2)c1 [Compound 59, (S)-1-(2-(3-Benzoylphenyl)propyl)-3-(4-hydroxyphenyl)urea] | comparable to that of 36 | cell viability / toxicity, BJ-hTERT (BJ-hTERT cells): toxic |
| C[C@H](CNC(=O)NCCc1ccc(O)cc1)c1cccc(C(=O)c2ccccc2)c1 [Compound 60, (S)-1-(2-(3-Benzoylphenyl)propyl)-3-(4-hydroxyphenethyl)urea] | comparable to that of 36 | cell viability / toxicity, BJ-hTERT (BJ-hTERT cells): toxic |
| C[C@H](COC(=O)Nc1ccc(O)cc1)c1cccc(C(=O)c2ccccc2)c1 [Compound 61, (S)-2-(3-Benzoylphenyl)propyl 4-hydroxyphenylcarbamate] | substantially decreased the activity | – |
| C[C@H](COC(=O)NCCc1ccc(O)cc1)c1cccc(C(=O)c2ccccc2)c1 [Compound 62, (S)-2-(3-Benzoylphenyl)propyl 4-hydroxyphenethylcarbamate] | substantially decreased the activity | – |
| CCCN(CCc1ccc(O)cc1)C(=O)[C@@H](C)c1cccc(C(=O)c2ccccc2)c1 [Compound 63, (S)-2-(3-Benzoylphenyl)-N-(4-hydroxyphenethyl)-N-propylpropanamide] | – | inhibition of Gli-reporter activity in Rh30 cells, in words (endogenous Gli1): downregulated; exogenous Gli1 protein level (exogenous Gli1 protein): not reduced; stability in the C3H10T1/2 cell cultures [1]: stable; cell viability / toxicity, BJ-hTERT (BJ-hTERT cells): without showing toxicity |
| C[C@H](C(=O)N(CCc1ccc(O)cc1)CCc1ccc(O)cc1)c1cccc(C(=O)c2ccccc2)c1 [Compound 65, (S)-2-(3-Benzoylphenyl)-N,N-bis(4-hydroxyphenethyl)propanamide] | – | inhibition selectivity of Gli1-mediated transcription over Gli2-mediated transcription (human Gli1; C3H10T1/2 cells, from IC50 values): least selective; stability in the C3H10T1/2 cell cultures [1]: stable |
| (S)-2-(3-Benzoylphenyl)-N-(2-hydroxyphenethyl)propanamide [Compound 44] | slightly decreased at 20 µM | – |
| (S)-2-(3-Benzoylphenyl)-N-(3-hydroxy-4-methoxyphenethyl)propanamide [Compound 52] | reduced the activity by about half | – |
| (S)-2-(3-Benzoylphenyl)-N-(4-chlorophenethyl)propanamide [Compound 49] | slightly lower activity than 36 | – |
| (S)-2-(3-Benzoylphenyl)-N-(4-hydroxy-3-methoxyphenethyl)propanamide [Compound 51] | reduced the activity by about half | – |
| (S)-2-(3-Benzoylphenyl)-N-(4-methoxyphenethyl)propanamide [Compound 47] | decrease in the activity | – |
| (S)-2-(3-Benzoylphenyl)-N-phenethylpropanamide [Compound 48] | significantly lower activity than 36 | – |
